Bioassay records (PubChem BioAssay)
Most compounds without a hit are left out; they make up all but 1.6% or so of the library.
HTRA1 inhibitor: HTRA1 (human) protease inhibition; inhibition, % at 5.96 µM; AID 504803; actives 0.5% (n = 340,000); recombinant HTRA1, FP-rhodamine activity-based probe, fluorescence polarization; in the data active = inhibition above about 36%
mABHD4 FP: inhibitors of mouse ABHD4 | inhibition, % at 8.92 µM | purified mABHD4, FP-Rh probe fluorescence polarization | Q8VD66 | actives 0.54% (n = 370,000);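 active = inhibition exceeding the mean over every tested compound plus 3 SD, cut at about 30% in these data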
Target sequence (Q8VD66 whole entry, looked up): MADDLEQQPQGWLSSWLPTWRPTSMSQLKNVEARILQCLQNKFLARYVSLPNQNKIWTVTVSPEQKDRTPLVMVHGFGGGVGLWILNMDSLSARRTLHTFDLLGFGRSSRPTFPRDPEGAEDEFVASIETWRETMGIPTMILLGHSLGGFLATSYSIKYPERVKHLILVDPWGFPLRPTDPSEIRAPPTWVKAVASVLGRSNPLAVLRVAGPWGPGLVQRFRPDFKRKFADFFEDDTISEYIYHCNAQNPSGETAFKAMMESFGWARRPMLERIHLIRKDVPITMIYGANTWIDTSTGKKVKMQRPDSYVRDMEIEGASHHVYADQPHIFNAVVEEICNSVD
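Material: mouse ABHD4 enzyme, wild type; Benchmarks: S159A mutant high control, sample median low control; Buffer or medium: HEPES pH 7.0, NaCl, Pluronic buffer; Signal: fluorescence polarization; Read-out: percent inhibition of probe binding, normalized to plate controls; Timing: pre-incubation 45 min, probe exposure 60 min, at 25 °C; Dosing: 8.92 µM, single dose.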
DAGLB inh: diacylglycerol lipase beta (human) inhibition. Q8NCG7. HEK293T DAGLB membrane lysate, EnzChek fluorogenic substrate. inhibition, % at 5.17 µM. actives 0.059% (n = 340,000). AID 504411; in the data active = inhibition above about 34%
SIAE primary: human SIAE inhibition, primary screen; SIAE FP-Rh probe binding, fluorescence polarization; Q9HAT2; inhibition, % at 9.66 µM; actives 0.69% (n = 370,000);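 active = inhibition above a cutoff: mean of compounds within the control limits plus 3 SD of those, cut at about 17% in these data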
TCR-CD3 inh: blocks the human TCR-CD3 interaction; TAMRA-labeled TCR probe fluorescence, biochemical; inhibition, % at 9.4 µM; actives 0.37% (n = 360,000);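 note: recombinant mutant TCR 2C K166C tagged with TAMRA read by polarization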
BSA probe FL: BSA probe counter-screen for TCR-CD3 inhibitors. inhibition, % at 9.4 µM. actives 10% (n = 1,200). shares compounds with TCR-CD3 inh. TAMRA-labeled BSA probe fluorescence counterscreen; in the data active = inhibition above about 23%
TCR-CD3 inh conf: TCR-CD3 interaction inhibition, confirmation; shares compounds with TCR-CD3 inh; TAMRA-labeled TCR probe fluorescence binding assay; inhibition, % at 9.4 µM; actives 48% (n = 1,200); AID 652036
A number is an active result. Cut-off read from the data, not from the text of the source, unless noted: active = inhibition above about 19%; inactive = the rest.

Screening CN(CCO)c1nc(N)c2c(N)nc3c(c2c1C#N)CC(=O)N3Cc1cccs1 returned HTRA1 inhibitor inactive, mABHD4 FP inactive, DAGLB inh inactive, SIAE primary inactive, TCR-CD3 inh 21, BSA probe FL inactive and TCR-CD3 inh conf inactive.
COCCCNC(=O)CC(C)c1ccccc1 (stereo not drawn) was read as HTRA1 inhibitor inactive, mABHD4 FP inactive, DAGLB inh inactive, SIAE primary inactive, TCR-CD3 inh 110, BSA probe FL inactive and TCR-CD3 inh conf inactive.
`CCOC(=O)C1=C(N)Oc2cc(C)oc(=O)c2C1c1cccnc1` (stereo not drawn) gave HTRA1 inhibitor inactive, mABHD4 FP inactive, DAGLB inh inactive, SIAE primary inactive, TCR-CD3 inh 21, BSA probe FL inactive and TCR-CD3 inh conf inactive.
O=C(CSc1nc2sc3c(c2c(=O)n1-c1ccc(Cl)cc1)CCCC3)c1ccccc1Cl was read as mABHD4 FP inactive and SIAE primary inactive.
O=C(OCC(=O)N1CCc2ccccc21)c1c2c(nc3ccccc13)CCCC2 was read as HTRA1 inhibitor inactive, mABHD4 FP inactive, DAGLB inh inactive, SIAE primary inactive, TCR-CD3 inh 44, BSA probe FL inactive and TCR-CD3 inh conf inactive.
`CC(C)c1ccc(NC(=O)C(c2ccccc2)N2CCOCC2)cc1` (stereo not drawn) gave HTRA1 inhibitor inactive, mABHD4 FP inactive, DAGLB inh inactive, SIAE primary inactive, TCR-CD3 inh 24, BSA probe FL inactive and TCR-CD3 inh conf inactive.
For O=C(CCc1nc2ccccc2c(=O)[nH]1)Nc1nc(-c2cccs2)cs1 the results were HTRA1 inhibitor inactive, mABHD4 FP inactive, DAGLB inh inactive, SIAE primary inactive and TCR-CD3 inh inactive.
For CCC[C@H](/C=C/C(=O)OC(C)(C)C)Sc1ccc(N)cc1 the results were mABHD4 FP inactive and SIAE primary inactive.
Screening N#Cc1cc(F)cc(OC[C@@H](O)CN2CCC(C(O)(c3ccccc3)c3ccccc3)CC2)c1 returned mABHD4 FP inactive and SIAE primary inactive.
COc1ccc(NS(=O)(=O)c2cccs2)cc1S(=O)(=O)N1CCOCC1 was read as HTRA1 inhibitor inactive, mABHD4 FP inactive, DAGLB inh inactive, SIAE primary inactive and TCR-CD3 inh inactive.
For CCCCCCCCN1C(=O)[C@@H](CC(=O)NCc2ccc(OC)c(OC)c2)C[C@@]2(C(=O)OC)C1=C[C@H](COCc1ccccc1)O[C@@H]2C the results were mABHD4 FP inactive and SIAE primary inactive.
`CCC(=O)N(Cc1cc2c(C)ccc(C)c2[nH]c1=O)C1CCCCC1` gave HTRA1 inhibitor inactive, mABHD4 FP inactive, DAGLB inh inactive, SIAE primary inactive, TCR-CD3 inh 29, BSA probe FL inactive and TCR-CD3 inh conf inactive.
`CS(=O)(=O)N(Cc1ccc(C(=O)NN=C2CCCCCC2)cc1)c1ccccc1` gave HTRA1 inhibitor inactive, mABHD4 FP inactive, DAGLB inh inactive, SIAE primary inactive, TCR-CD3 inh 33, BSA probe FL inactive and TCR-CD3 inh conf inactive.
Screening C[C@H](CO)N1C[C@H](C)[C@@H](CN(C)S(=O)(=O)c2ccc(F)cc2)Oc2ccc(NC(=O)Nc3ccc(C(F)(F)F)cc3)cc2C1=O returned HTRA1 inhibitor inactive, mABHD4 FP inactive, DAGLB inh inactive, SIAE primary inactive, TCR-CD3 inh 22, BSA probe FL inactive and TCR-CD3 inh conf 42.
N#Cc1c(N(CCO)CCO)nc(N)c2c(N)nc3c(c12)CC(=O)N3Cc1cccs1 was read as HTRA1 inhibitor inactive and DAGLB inh inactive.
COc1ccc(CN(C2CCCC2)S(=O)(=O)c2ccc(-n3cnnn3)cc2)cc1OC was read as HTRA1 inhibitor inactive, mABHD4 FP inactive, DAGLB inh inactive, SIAE primary inactive, TCR-CD3 inh 82, BSA probe FL inactive and TCR-CD3 inh conf inactive.
COc1ccc(C(=O)NNC(=S)NC(=O)/C=C/c2cccs2)cc1 was read as HTRA1 inhibitor inactive, mABHD4 FP inactive, DAGLB inh inactive, SIAE primary inactive, TCR-CD3 inh 25, BSA probe FL inactive and TCR-CD3 inh conf inactive.
Cn1cccc1CC(=O)N/N=C/C=C/c1ccco1 was read as HTRA1 inhibitor inactive, mABHD4 FP inactive, DAGLB inh inactive, SIAE primary inactive, TCR-CD3 inh 20, BSA probe FL inactive and TCR-CD3 inh conf inactive.
Screening COc1ccc(C(=O)NNC(=S)NC(=O)c2cccc([N+](=O)[O-])c2)cc1 returned HTRA1 inhibitor inactive, mABHD4 FP inactive, DAGLB inh inactive, SIAE primary inactive, TCR-CD3 inh 21, BSA probe FL inactive and TCR-CD3 inh conf 29.
Screening O=C(CNC(=O)c1cccc(Br)c1)N/N=C/c1cccs1 returned HTRA1 inhibitor inactive, mABHD4 FP inactive, DAGLB inh inactive, SIAE primary inactive and TCR-CD3 inh inactive.
For COc1ccc(NS(=O)(=O)c2cc(NC(=O)c3ccccc3F)ccc2N2CCCC2)cc1 the results were HTRA1 inhibitor inactive, mABHD4 FP inactive, DAGLB inh inactive, SIAE primary inactive and TCR-CD3 inh inactive.
COc1cccc(S(=O)(=O)NCc2ccc(C(=O)Nc3ccc(Cl)c(Cl)c3)cc2)c1 was read as HTRA1 inhibitor inactive, mABHD4 FP inactive, DAGLB inh inactive, SIAE primary inactive, TCR-CD3 inh 35, BSA probe FL inactive and TCR-CD3 inh conf inactive.
`COc1ccc(C(=O)NC(=S)NNC(=O)c2ccc(O)cc2)cc1[N+](=O)[O-]` gave HTRA1 inhibitor inactive, mABHD4 FP inactive, DAGLB inh inactive, SIAE primary inactive, TCR-CD3 inh 28, BSA probe FL inactive and TCR-CD3 inh conf 28.
`C[C@@H]1O[C@@H](n2c3ccc(Cl)cc3c3ccc4c5cc(Cl)ccc5[nH]c4c32)[C@H](O)[C@H](O)[C@H]1O` gave mABHD4 FP inactive and SIAE primary inactive.
CCN(CC)C(=O)O[C@H]1CC[C@@]23CCCN2C(=O)CCC[C@H]3[C@H]1C was read as mABHD4 FP inactive and SIAE primary inactive.
`C=C(C)c1cccc(C(C)(C)NC(=O)NNC(=O)c2ccccc2O)c1` gave HTRA1 inhibitor inactive, mABHD4 FP inactive, DAGLB inh inactive, SIAE primary inactive, TCR-CD3 inh 31, BSA probe FL inactive and TCR-CD3 inh conf inactive.
For Cc1ccc(-c2cc(-c3nnc(SCC(=O)Nc4ccccc4-c4ccccc4)n3N)[nH]n2)cc1 the results were mABHD4 FP inactive and SIAE primary inactive.
For CCCn1c(=O)c(C(=O)Nc2ncccc2O)c(O)c2ccccc21 the results were HTRA1 inhibitor inactive, mABHD4 FP inactive, DAGLB inh inactive, SIAE primary inactive, TCR-CD3 inh 22, BSA probe FL inactive and TCR-CD3 inh conf 21.
For CC(C)c1cc(C(=O)O)c2ccccc2n1 the results were HTRA1 inhibitor inactive, mABHD4 FP inactive, DAGLB inh inactive, SIAE primary inactive, TCR-CD3 inh 34, BSA probe FL inactive and TCR-CD3 inh conf inactive.
